In PMC8442886 (Science Advances, 2021):
Starred links: 1 amine or outer side, 2 acyl side, 3 side chain; linkers in the order of their positions; H or OH if unused. Positions of bridges follow the written chain, without caps; N, C: chain ends. Non-standard residues stand in square brackets, D forms with d. Residues, ends and D or L forms follow the SMILES beside them. No end group written: not given here. *: point of attachment. X1 = NC(=O)CC[C@@H]1NC(=O)[C@H](CO)N=C1N[C@@H](CO)C(=O)*; X2 = NC(=O)C[C@H](N[*:1])c1nc(C(=O)[*:2])cs1; X4 = NC(=O)C[C@H](N[*:1])c1nc(C(=O)[*:2])co1; X3 = O=C(c1csc([C@H](CO)N[*:1])n1)[*:2]

Experiments:
[1] = system: E. coli ΔsbmA cells (JW0368) expressing SbmA mutants; format: cell-based, Escherichia coli; conditions: for antibiotic sensitivity of cells carrying SbmA Tyr116 mutation: Tyr116 (potential periplasmic gate) mutant
[2] = molecular target: T1, BacA (Rhizobium meliloti, UniProt Q08120); assay: Microscale thermophoresis; format: binding, Sinorhizobium meliloti; conditions: BacA-ND complex; MST
T1 sequence (Q08120 1-420): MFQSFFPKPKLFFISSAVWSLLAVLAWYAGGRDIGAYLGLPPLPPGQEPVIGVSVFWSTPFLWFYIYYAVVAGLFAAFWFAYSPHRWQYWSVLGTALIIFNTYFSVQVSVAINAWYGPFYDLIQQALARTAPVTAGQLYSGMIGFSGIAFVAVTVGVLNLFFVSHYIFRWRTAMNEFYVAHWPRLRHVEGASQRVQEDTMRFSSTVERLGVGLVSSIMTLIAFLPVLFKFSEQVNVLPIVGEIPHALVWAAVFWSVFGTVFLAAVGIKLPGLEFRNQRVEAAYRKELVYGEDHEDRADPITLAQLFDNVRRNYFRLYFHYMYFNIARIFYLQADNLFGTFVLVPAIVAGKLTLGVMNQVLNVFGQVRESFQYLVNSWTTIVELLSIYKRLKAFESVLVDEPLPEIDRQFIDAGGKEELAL
How it was run: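 Purified protein mixed into DDM-solubilized lipid (7.5 mM lipid, 33 mM DDM) for 30 min at 28°C. Alexa Fluor 647–labeled MSP1E3D1 (S22C/A121C) added, then Amberlite XAD-2 overnight at 28°C, and nanodiscs purified by SEC. Labeled nanodiscs (20 nM) incubated 15 min in the dark with test compound in 20 mM K-Hepes pH 8, 150 mM KCl, 0.005% Tween 20 (DMSO 1.25% final). Kd from a 1:1 fit of the MST signal, three independent measurements.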

[3] = molecular target: Escherichia coli inner membrane transporter SbmA (E. coli) (UniProt P0AFY6); assay: MST
[4] = molecular target: the molecule itself; assay: cryo-EM structure
[5] = molecular target: the molecule itself; assay: cryo-EM structure; remark: listed apart in the source

With `CC(C)C[C@H](NC(=O)CNC(=O)CNC(=O)[C@@H](NC(=O)c1csc([C@H](CC(N)=O)NC(=O)[C@H](C)NC(=O)[C@H](CO)NC(=O)c2coc([C@H](CC(N)=O)NC(=O)[C@H](CO)NC(=O)c3csc([C@H](CO)NC(=O)[C@H](C)NC(=O)c4csc([C@H](CC(N)=O)NC(=O)CNC(=O)[C@@H]5CCCN5C(=O)[C@H](CO)NC5=N[C@@H](CO)C(=O)N[C@H]5CCC(N)=O)n4)n3)n2)n1)[C@@H](C)O)C(=O)O` [KLB, klebsazolicin] (X1-PG[X2]A[X3]S[X4]SA[X2]TGGL-OH; C-terminus assumed) the “antibiotic sensitivity of cells carrying SbmA Tyr116 mutation” value [1] was “resistant”.

For bleomycin, the Kd [2] was 19 ± 11 nM, the “antibiotic sensitivity of cells carrying SbmA Tyr116 mutation” value [1] was “slightly increased sensitivity” and the “antibiotic sensitivity of cells carrying SbmA Tyr368Ala mutant” value ([1]; Tyr368Ala (first internal gate) mutant) was “additionally sensitized”.

klebsazolicin (peptide) gave a Kd [3] of 849 nM.

“microcin J25 (GGAGHVPEYFVGIGTPISFYG; lactam N-8; ends not checked; UniProt Q9X2V7 38-58, looked up) [MccJ25]” was tested, and the “antibiotic sensitivity of cells carrying SbmA Tyr116 mutation” value [1] was “resistant”.

B1: Escherichia coli inner membrane transporter SbmA (natural protein, E. coli)
chain: MFKSFFPKPGTFFLSAFVWALIAVIFWQAGGGDWVARITGASGQIPISAARFWSLDFLIFYAYYIVCVGLFALFWFIYSPHRWQYWSILGTALIIFVTWFLVEVGVAVNAWYAPFYDLIQTALSSPHKVTIEQFYREVGVFLGIALIAVVISVLNNFFVSHYVFRWRTAMNEYYMANWQQLRHIEGAAQRVQEDTMRFASTLENMGVSFINAIMTLIAFLPVLVTLSAHVPELPIIGHIPYGLVIAAIVWSLMGTGLLAVVGIKLPGLEFKNQRVEAAYRKELVYGEDDATRATPPTVRELFSAVRKNYFRLYFHYMYFNIARILYLQVDNVFGLFLLFPSIVAGTITLGLMTQITNVFGQVRGAFQYLINSWTTLVELMSIYKRLRSFEHELDGDKIQEVTHTLS
With B1 the “stoichiometry N” value [4] was 2.

B2: BacA from Sinorhizobium meliloti (natural protein, S. meliloti, UniProt Q08120 1-420, looked up)
chain: T1 sequence (Q08120 1-420)
B2: binds [5].
